{"source": "ChEMBL document CHEMBL4020770", "about": "“Discovery of N-substituted-endo-3-(8-aza-bicyclo[3.2.1]oct-3-yl)-phenol and -phenyl carboxamide series of μ-opioid receptor antagonists” (Bioorg Med Chem Lett, 2017)", "data": [{"biological_target": "Mu-type opioid receptor (Homo sapiens, UniProt P35372)", "sequence (P35372 whole entry)": "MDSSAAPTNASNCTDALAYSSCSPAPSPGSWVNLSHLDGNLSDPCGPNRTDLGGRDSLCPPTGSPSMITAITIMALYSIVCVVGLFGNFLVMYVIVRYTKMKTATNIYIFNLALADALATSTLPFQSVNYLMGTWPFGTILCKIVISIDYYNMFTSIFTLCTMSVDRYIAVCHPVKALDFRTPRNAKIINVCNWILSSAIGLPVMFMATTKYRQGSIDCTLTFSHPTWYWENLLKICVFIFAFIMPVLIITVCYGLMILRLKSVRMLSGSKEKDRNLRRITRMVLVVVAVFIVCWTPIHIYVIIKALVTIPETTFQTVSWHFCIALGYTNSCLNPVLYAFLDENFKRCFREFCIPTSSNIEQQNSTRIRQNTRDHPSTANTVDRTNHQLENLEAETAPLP", "experiment": "Intrinsic activity at recombinant human mu opioid receptor expressed in CHOK1 cells by [35S]GTPgammaS binding assay relative to DAMGO", "assay_type": "functional, cell-based", "procedure,_shortened": "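Membranes from CHO-K1 cells stably transfected with human recombinant μ-opioid receptor; agonist activity measured as [35S]-GTPγS binding. Maximum compound-evoked response minus basal, expressed as percentage of the maximum response evoked by DAMGO.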", "units": {"Intrinsic activity": "%"}, "values": [{"smiles": "O=C1c2ccccc2C(=O)N1CCCCN1[C@@H]2CC[C@@H]1CC(c1cccc(O)c1)C2", "note": "(relative stereo; 21b)", "Intrinsic activity": 97}, {"smiles": "NC(=O)c1cccc(C2C[C@H]3CC[C@H](C2)N3Cc2c(F)cccc2F)c1", "note": "(relative stereo; 26b)", "Intrinsic activity": 19}, {"smiles": "CCCCCCCN1[C@@H]2CC[C@@H]1CC(c1cccc(O)c1)C2", "note": "(relative stereo; 17b)", "Intrinsic activity": 62}, {"smiles": "CC(C)(C)c1ccc(CN2[C@@H]3CC[C@@H]2CC(c2cccc(C(N)=O)c2)C3)cc1", "note": "(relative stereo; 28b)", "Intrinsic activity": 73}, {"smiles": "CC(C)(C)c1ccc(CN2[C@@H]3CC[C@@H]2CC(c2cccc(C(N)=O)c2)C3)cc1", "note": "(relative stereo; 28a)", "Intrinsic activity": 92}, {"smiles": "Oc1cccc(C2C[C@H]3CC[C@H](C2)N3CCCc2ccccc2)c1", "note": "(relative stereo; 12a)", "Intrinsic activity": 22}, {"smiles": "NC(=O)c1cccc(C2C[C@H]3CC[C@H](C2)N3CC(=O)C2CCCCC2)c1", "note": "(relative stereo; 30b)", "Intrinsic activity": 93}, {"smiles": "Oc1cccc(C2C[C@H]3CC[C@H](C2)N3CCCc2ccccc2)c1", "note": "(relative stereo; 12b)", "Intrinsic activity": 64}, {"smiles": "CC(C)(C)c1ccc(CN2[C@@H]3CC[C@@H]2CC(c2cccc(O)c2)C3)cc1", "note": "(relative stereo; 20a)", "Intrinsic activity": 100}, {"smiles": "NC(=O)c1cccc(C2C[C@H]3CC[C@H](C2)N3CC(O)Cc2ccccc2)c1", "note": "(stereo in doubt; 31b)", "Intrinsic activity": 39}, {"smiles": "O=C1c2ccccc2C(=O)N1CCCCN1[C@@H]2CC[C@@H]1CC(c1cccc(O)c1)C2", "note": "(relative stereo; 21a)", "Intrinsic activity": 26}, {"smiles": "Oc1cccc(C2C[C@H]3CC[C@H](C2)N3CCCOc2ccccc2)c1", "note": "(relative stereo; 19a)", "Intrinsic activity": 9}, {"smiles": "CCCCCCCN1[C@@H]2CC[C@@H]1CC(c1cccc(O)c1)C2", "note": "(relative stereo; 17a)", "Intrinsic activity": 26}, {"smiles": "CC(C)(C)c1ccc(CN2[C@@H]3CC[C@@H]2CC(c2cccc(O)c2)C3)cc1", "note": "(relative stereo; 20b)", "Intrinsic activity": 97}, {"smiles": "O=C(CN1[C@@H]2CC[C@@H]1CC(c1cccc(O)c1)C2)C1CCCCC1", "note": "(relative stereo; 22a)", "Intrinsic activity": 33}, {"smiles": "O=C(CN1[C@@H]2CC[C@@H]1CC(c1cccc(O)c1)C2)C1CCCCC1", "note": "(relative stereo; 22b)", "Intrinsic activity": 57}, {"smiles": "Oc1cccc(C2C[C@H]3CC[C@H](C2)N3CCCOc2ccccc2)c1", "note": "(relative stereo; 19b)", "Intrinsic activity": 85}, {"smiles": "NC(=O)c1cccc(C2C[C@H]3CC[C@H](C2)N3CCCOc2ccccc2)c1", "note": "(some centres undefined)", "Intrinsic activity": 95}, {"smiles": "NC(=O)c1cccc(C2C[C@H]3CC[C@H](C2)N3Cc2c(F)cccc2F)c1", "note": "(relative stereo; 26a)", "Intrinsic activity": 26}, {"smiles": "NC(=O)c1cccc(C2C[C@H]3CC[C@H](C2)N3CCCCN2C(=O)c3ccccc3C2=O)c1", "note": "(relative stereo; 29a)", "Intrinsic activity": 0}, {"smiles": "NC(=O)c1cccc(C2C[C@H]3CC[C@H](C2)N3CCCc2ccccc2)c1", "note": "(relative stereo; 24a)", "Intrinsic activity": 24}, {"smiles": "Oc1cccc(C2C[C@H]3CC[C@H](C2)N3CC(O)Cc2ccccc2)c1", "note": "(relative stereo; 23b)", "Intrinsic activity": 36}, {"smiles": "NC(=O)c1cccc(C2C[C@H]3CC[C@H](C2)N3CC(=O)C2CCCCC2)c1", "note": "(relative stereo; 30a)", "Intrinsic activity": 41}, {"smiles": "NC(=O)c1cccc(C2C[C@H]3CC[C@H](C2)N3CCCCN2C(=O)c3ccccc3C2=O)c1", "note": "(relative stereo; 29b)", "Intrinsic activity": 75}, {"smiles": "Oc1cccc(C2C[C@H]3CC[C@H](C2)N3Cc2c(F)cccc2F)c1", "note": "(relative stereo; 18b)", "Intrinsic activity": 48}, {"smiles": "Oc1cccc(C2C[C@H]3CC[C@H](C2)N3CC(O)Cc2ccccc2)c1", "note": "(relative stereo; 23a)", "Intrinsic activity": 1}, {"smiles": "NC(=O)c1cccc(C2C[C@H]3CC[C@H](C2)N3CCCOc2ccccc2)c1", "note": "(relative stereo)", "Intrinsic activity": 0}, {"smiles": "CCCCCCCN1[C@@H]2CC[C@@H]1CC(c1cccc(C(N)=O)c1)C2", "note": "(some centres undefined)", "Intrinsic activity": 38}, {"smiles": "NC(=O)c1cccc(C2C[C@H]3CC[C@H](C2)N3CC(O)Cc2ccccc2)c1", "note": "(relative stereo)", "Intrinsic activity": 3}]}]}
